Converted amounts (≈) assume the structure as drawn. The source made the active and inactive calls. No cut-off for these calls is given here.
Tests used:
[1] = Cytotoxicity in dog MDCK cells assessed as reduction in cell viability incubated for 48 hrs by crystal violet staining based assay; parameters: species or system Canis lupus familiaris
[2] = Tmax in mouse at 5 mg/kg, po administered as single dose; format: ADME, organism-based; conditions: in vivo
Summary of the method: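 Male Kunming mice (20–25 g) and male SD rats (180–220 g) were fasted 12 h before dosing. Compound was suspended in 0.5% CMC-Na and given by gavage (5 mg/kg mice, 3.5 mg/kg rats), or dissolved in PEG400 and given iv via tail vein (0.5 mg/kg mice, 0.35 mg/kg rats). Plasma was sampled from 5 min to 24 h and analysed by LC-MS/MS (n=3). F = AUCoral/AUCiv.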

[3] = Elimination half life in mouse at 0.5 mg/kg, iv administered as single dose; format: ADME, organism-based; conditions: in vivo, read-out: beta t1/2 (converted)
Summary of the method: (§1)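 Male Kunming mice (20-25 g) and male Sprague Dawley rats (180-220 g) were fasted 12 h before dosing. Oral dosing was by gavage as a suspension in 0.5% sodium carboxymethyl cellulose; iv dosing was via tail vein in PEG400. Serial plasma samples were taken to 24 h, protein-precipitated with acetonitrile plus N-CH3 internal standard, and quantified by LC-MS/MS (n=3). Bioavailability = AUCoral/AUCiv.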

[4] = Half life in rat at 3.5 mg/kg , po administered as single dose; format: ADME, organism-based; conditions: in vivo; summary of the method: as §1
[5] = Half life in rat at 0.35 mg/kg /kg, iv administered as single dose; format: ADME, organism-based; conditions: in vivo; summary of the method: as §1
[6] = Metabolic stability in human liver microsomes at 2 uM after 60 mins; format: ADME, Microsome; conditions: read-out: Stability
Summary of the method: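 Mouse, rat or human liver microsomes (final 0.5 mg/mL protein) were preincubated with an NADPH-regenerating system in 50 mM Tris-HCl pH 7.4 at 37 °C for 5 min. Compound was added at 2 µM final and incubated at 37 °C; NADPH-free incubations served as controls. Reactions were quenched with acetonitrile plus internal standard at 60 min. Percent remaining was measured by LC-MS/MS (n=3).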

[7] = test system: Influenza A virus; assay: Antiviral activity against Influenza A virus (A/Puerto Rico/8/1934(H1N1)) infected in MDCK cells incubated for 3 days by crystal violet staining based plaque assay; format: functional, organism-based; conditions: 72 h
Summary of the method: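 Confluent MDCK monolayers were exposed to 10-fold serial virus dilutions for 1 h at 37 °C, then washed. The overlay was DMEM with 1.5% agarose, 0.02% DEAE-dextran and 1 µg/ml TPCK-trypsin. After 3 days at 37 °C in 5% CO2, cells were fixed with 0.05% glutaraldehyde, stained with 1% crystal violet in 20% ethanol, and plaques were counted.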

[8] = test system: Influenza A virus; assay: Antiviral activity against Influenza A virus (A/Puerto Rico/8/1934(H1N1)) infected in Kunming mouse assessed as decrease in pulmonary viral titers at 5 to 10 mg/kg/day, po starting 4 hrs after viral challenge and continued for 4 days by plaque assay; format: functional, organism-based
Summary of the method: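 Four-week-old female Kunming mice were infected intranasally with PR8 (500 PFU/mouse in 40 µL PBS), randomized, and dosed once daily orally or intranasally. On day 4 the mice were euthanized; lungs were removed, weighed, homogenized in PBS, and titrated by plaque assay.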

[9] = Toxicity in Influenza A virus (A/Puerto Rico/8/1934(H1N1)) infected Kunming mouse assessed as induction of body weight loss at 20 to 40 ug/day dosed intranasally starting 4 hrs after viral challenge and continued for 7 days by plaque assay; format: organism-based; conditions: in vivo, inhaled_or_intranasal
[10] = test system: Influenza A virus; assay: Antiviral activity against Influenza A virus (A/Puerto Rico/8/1934(H1N1)) infected in Kunming mouse assessed as decrease in lung TNFalpha level at 5 to 10 mg/kg/day, po starting 4 hrs after viral challenge and continued for 4 days by ELISA; format: functional, organism-based
Summary of the method: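 Four-week-old female Kunming mice received PR8 intranasally (500 PFU/mouse in 40 µL PBS) and were then dosed once daily orally or intranasally. Lungs were collected on day 4, and TNF-α and IL-6 in lung tissue were measured by ELISA.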

[11] = Toxicity in Kunming mouse assessed as effect on blood urea nitrogen level at 5 to 10 mg/kg/day, po for 7 days; format: organism-based; conditions: in vivo, 168 h
Summary of the method: (§2)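 Male Kunming mice (20–25 g) received compound orally at 5 or 10 mg/kg/day, suspended in 0.5% sodium carboxymethyl cellulose, once daily for 7 days; controls received vehicle. Serum was collected under isoflurane 24 h after the last dose. AST, ALT, CR, BUN, LDH, CK and CK-MB were measured with commercial kits.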

[12] = Toxicity in Kunming mouse assessed as effect on LDH level at 5 to 10 mg/kg/day, po for 7 days; format: organism-based; conditions: in vivo, 168 h; summary of the method: as §2
[13] = test system: Influenza A virus; assay: Antiviral activity against Influenza A virus (A/Puerto Rico/8/1934(H1N1)) infected in MDCK cells assessed as decrease in viral titers at 50 ug/ml pre-treated with virus before infection and measured 24 hrs post infection by HA assay; format: functional, organism-based
Summary of the method: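 MDCK cells were infected at high moi (≈3.0 PFU/cell). Virus-containing supernatants were serially diluted 2-fold and mixed with an equal volume of 1% chicken red blood cells. After 60 min at 4 °C, wells were scored for button sedimentation versus opaque agglutination to give titers.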

[14] = biological target: Hemagglutinin (Influenza A virus (A/Puerto Rico/8/1934(H1N1)), UniProt P03452); assay: Binding affinity to Influenza A virus (A/Puerto Rico/8/1934(H1N1)) Hemagglutinin at 1.5625 to 50 uM by SPR assay; conditions: read-out: Kd
Chain of Hemagglutinin (Influenza A virus (A/Puerto Rico/8/1934(H1N1)), UniProt P03452) (P03452 whole entry): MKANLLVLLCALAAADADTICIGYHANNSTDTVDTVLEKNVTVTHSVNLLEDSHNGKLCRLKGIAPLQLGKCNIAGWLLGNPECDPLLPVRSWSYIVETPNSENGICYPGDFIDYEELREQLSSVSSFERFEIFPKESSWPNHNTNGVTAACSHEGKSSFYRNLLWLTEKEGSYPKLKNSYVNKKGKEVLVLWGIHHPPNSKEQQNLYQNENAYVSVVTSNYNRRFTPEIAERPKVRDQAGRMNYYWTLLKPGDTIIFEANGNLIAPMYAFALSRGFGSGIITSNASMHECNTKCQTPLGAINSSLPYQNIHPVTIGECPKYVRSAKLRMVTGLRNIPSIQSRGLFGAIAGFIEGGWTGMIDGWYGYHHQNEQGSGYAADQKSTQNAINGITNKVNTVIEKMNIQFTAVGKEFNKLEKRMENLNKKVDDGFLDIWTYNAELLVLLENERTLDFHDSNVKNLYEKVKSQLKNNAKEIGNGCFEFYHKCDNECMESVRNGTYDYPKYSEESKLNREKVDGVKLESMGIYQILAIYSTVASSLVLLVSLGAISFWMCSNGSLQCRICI
Summary of the method: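 HA protein was immobilized on CM5 chips. Compound (50, […], 12.5, 6.25, 3.125, 1.5625 µM) was injected for 2 min, followed by a 10-min PBST wash and regeneration with 2 mM NaOH for 30 s. Runs were at 25 °C with 2 µl/s flow, using a blank HA-free reference channel. KD was obtained from kinetic fitting.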

[15] = test system: Influenza A virus; assay: Antiviral activity against wild type Influenza A virus (A/Puerto Rico/8/1934(H1N1)) pseudovirus infected in 293FT cells incubated for 48 hrs by inverted fluorescence microscopy; format: functional, organism-based
Summary of the method: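 GFP-reporter lentiviral pseudoviruses bearing PR8 wild-type or mutant (T30N/E233D/T359A or T359A) HA plus NA were produced in 293FT cells. Pseudovirus was pretreated with 50 µg/ml compound for 1 h at 37 °C before infection. GFP-positive cells were counted by fluorescence microscopy at 48 h p.i.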

[16] = biological target: Hemagglutinin (Influenza A virus (A/Puerto Rico/8/1934(H1N1))) (UniProt P03452); assay: Inhibition of trypsin-mediated cleavage of Influenza A virus (A/Puerto Rico/8/1934(H1N1)) Hemagglutinin (HA0) at 50 ug/ml incubated for 30 mins by Coomassie blue fast staining and SDS-PAGE gel based trypsin susceptibility assay
Chain of Hemagglutinin (Influenza A virus (A/Puerto Rico/8/1934(H1N1))) (P03452 whole entry): as above
Summary of the method: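 About 5 µg PR8 HA protein was preincubated with about 50 µg/ml compound for 30 min at RT; controls received 2% DMSO. Samples were acidified with 1 M sodium acetate pH 5.0 (one kept at pH 7.0) for 20 min at 37 °C, then neutralized with 200 mM Tris pH 8.5. TPCK-trypsin was added at 1:50 by mass for 30 min at 37 °C. Samples were run on non-reducing 12% SDS-PAGE with Coomassie staining.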

CC(=O)c1cc(C)c(O)c(Cc2[nH]c3ccccc3c2Cc2c(O)c(C)cc(C(C)=O)c2O)c1O
CC50 at 48 h [1]: 1470 µM | Tmax [2]: 4 h | half-life [3]: 3.4 h | half-life [4]: 3.3 h | half-life [5]: 4.8 h | remaining at 1 h, 2 µM [6]: 71.6% | IC50 [7]: < 13 µg/mL | Activity [8]: Active | Activity [9]: Non-Toxic | Activity [10]: Active | Activity [11]: Non-Toxic | Activity [12]: Non-Toxic | Activity [13]: Active | Kd [14]: 6.3 µM | IC50 [15]: 6 µg/mL (≈ 12.7 µM) | inhibition [16]: inactive

Source: ChEMBL document CHEMBL4619773, “Chemoreactive-Inspired Discovery of Influenza A Virus Dual Inhibitor to Block Hemagglutinin-Mediated Adsorption and Membrane Fusion” (J Med Chem, 2020)
